# Measurements as given in ChEMBL document CHEMBL1671631, “Staphylococcus aureus PBP4 is essential for beta-lactam resistance in community-acquired methicillin-resistant strains” (2008).
# What was measured:
# [1] = system: Staphylococcus aureus; experiment: Antimicrobial activity against community-acquired pbp3-deficient Staphylococcus aureus MW2 ex serotype USA400 by microdilution method; format: functional
# How it was run: (§1)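 Broth microdilution MIC per CLSI guidelines, inoculum 5 x 10^5 CFU/ml, confirmed by plating serial dilutions. Run in triplicate; three independent clones per mutant. Reported as the median of at least three independent experiments.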
# [2] = system: Staphylococcus aureus; experiment: Antimicrobial activity against community-acquired pbp4-deficient Staphylococcus aureus USA300 by microdilution method; format: functional
# How it was run: (§2)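 Broth microdilution MIC per CLSI guidelines, inoculum 5 x 10^5 CFU/ml, confirmed by plating serial dilutions. Run in triplicate; three independent clones per mutant. Reported as the median of at least three independent experiments. MBC: clear wells plated onto drug-free tryptic soy agar, 37°C, 24 and 48 h. pEPSA5-carrying strains tested with and without xylose, no chloramphenicol.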
# [3] = system: Staphylococcus aureus; experiment: Antimicrobial activity against community-acquired pbp3/4-deficient Staphylococcus aureus MW2 serotype USA400 by microdilution method; format: functional; how it was run: as §2
# [4] = system: Staphylococcus aureus; experiment: Antimicrobial activity against community-acquired pbp4::pbp4-deficient Staphylococcus aureus USA300 by microdilution method; format: functional; how it was run: as §2
# [5] = Antimicrobial activity against wild type hospital-acquired methicillin-resistant vancomycin-intermediate Staphylococcus aureus Mu50 serotype USA100 by microdilution method; format: functional, Staphylococcus aureus subsp. aureus Mu50; how it was run: as §2
# [6] = system: Staphylococcus aureus; experiment: Antimicrobial activity against community-acquired pbp4-deficient Staphylococcus aureus MW2 ex serotype USA400 by microdilution method; format: functional; how it was run: as §2
# [7] = system: Staphylococcus aureus; experiment: Antimicrobial activity against community-acquired pbp4::pbp4-deficient Staphylococcus aureus MW2 serotype USA400 by microdilution method; format: functional; how it was run: as §2
# [8] = system: Staphylococcus aureus; experiment: Antimicrobial activity against wild type hospital-acquired methicillin-resistant Staphylococcus aureus COL serotype USA500 by microdilution method; format: functional; how it was run: as §2
# [9] = system: Staphylococcus aureus; experiment: Antimicrobial activity against wild type hospital-acquired methicillin-resistant Staphylococcus aureus 252 after 48 hrs by microdilution method; format: functional; details: Staphylococcus aureus, 252, 48 h
# [10] = system: Staphylococcus aureus; experiment: Antimicrobial activity against wild type community-acquired methicillin-resistant Staphylococcus aureus MW2 serotype USA400 by microdilution method; format: functional; how it was run: as §2
# [11] = system: Staphylococcus aureus; experiment: Antimicrobial activity against wild type hospital-acquired methicillin-resistant Staphylococcus aureus COL after 48 hrs by microdilution method; format: functional
# [12] = Antimicrobial activity against hospital-acquired pbp4-deficient Staphylococcus aureus N315 serotype USA100 by microdilution method; format: functional, Staphylococcus aureus subsp. aureus N315; how it was run: as §1
# [13] = Antimicrobial activity against hospital-acquired pbp4-deficient Staphylococcus aureus Mu50 serotype USA100 by microdilution method; format: functional, Staphylococcus aureus subsp. aureus Mu50; how it was run: as §2
# [14] = system: Staphylococcus aureus; experiment: Antimicrobial activity against wild type community-acquired methicillin-resistant Staphylococcus aureus MW2 ex serotype USA400 by microdilution method; format: functional; how it was run: as §1
# [15] = system: Staphylococcus aureus; experiment: Antimicrobial activity against wild type community-acquired methicillin-resistant Staphylococcus aureus USA300 by microdilution method; format: functional; how it was run: as §2
# [16] = system: Staphylococcus aureus; experiment: Antimicrobial activity against hospital-acquired pbp3/4-deficient Staphylococcus aureus COL serotype USA500 by microdilution method; format: functional; how it was run: as §2
# [17] = Antimicrobial activity against wild type hospital-acquired methicillin-resistant Staphylococcus aureus N315 serotype USA100 by microdilution method; format: functional, Staphylococcus aureus subsp. aureus N315; how it was run: as §2
# [18] = system: Staphylococcus aureus; experiment: Antimicrobial activity against community-acquired pbp3/4-deficient Staphylococcus aureus MW2 ex serotype USA400 by microdilution method; format: functional; how it was run: as §2
# [19] = system: Staphylococcus aureus; experiment: Antimicrobial activity against wild type hospital-acquired methicillin-resistant vancomycin-intermediate Staphylococcus aureus Mu50 after 48 hrs by microdilution method; format: functional; details: Mu50, 48 h
# [20] = system: Staphylococcus aureus; experiment: Antimicrobial activity against wild type community-acquired methicillin-resistant Staphylococcus aureus MW2 (USA400) after 48 hrs by microdilution method; format: functional
# [21] = system: Staphylococcus aureus; experiment: Antimicrobial activity against hospital-acquired pbp4-deficient Staphylococcus aureus COL serotype USA500 by microdilution method; format: functional; how it was run: as §2
# [22] = system: Staphylococcus aureus; experiment: Antimicrobial activity against hospital-acquired pbp3-deficient Staphylococcus aureus COL serotype USA500 by microdilution method; format: functional; how it was run: as §2
# [23] = system: Staphylococcus aureus; experiment: Antimicrobial activity against community-acquired pbp3-deficient Staphylococcus aureus MW2 serotype USA400 by microdilution method; format: functional; how it was run: as §2
# [24] = system: Staphylococcus aureus; experiment: Antimicrobial activity against wild type community-acquired methicillin-resistant Staphylococcus aureus USA300 after 48 hrs by microdilution method; format: functional; details: USA300, 48 h
# [25] = system: Staphylococcus aureus; experiment: Antimicrobial activity against community-acquired pbp4-deficient Staphylococcus aureus MW2 serotype USA400 by microdilution method; format: functional; how it was run: as §2
# [26] = system: Staphylococcus aureus; experiment: Antimicrobial activity against community-acquired pbp4-deficient Staphylococcus aureus MW2 serotype USA400 by microdilution method relative to wild type; format: functional
# How it was run: (§3)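 Broth microdilution MIC per CLSI, inoculum 5 x 10^5 CFU/ml, inoculum confirmed by plating serial dilutions. Three independent clones tested per mutant, each in triplicate. Reported value is the median of at least three independent experiments. MBC obtained by plating clear wells onto drug-free tryptic soy agar, incubated 37°C for 24 and 48 h.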
# [27] = system: Staphylococcus aureus; experiment: Antimicrobial activity against community-acquired pbp4-deficient Staphylococcus aureus USA300 by microdilution method relative to wild type; format: functional; how it was run: as §3
Compound,MIC [1] [µg/mL],MIC [2] [µg/mL],MIC [3] [µg/mL],MIC [4] [µg/mL],MIC [5] [µg/mL],MIC [6] [µg/mL],MIC [7] [µg/mL],MIC [8] [µg/mL],MBC [9] [µg/mL],MIC [10] [µg/mL],MBC [11] [µg/mL],MIC [13] [µg/mL],MIC [15] [µg/mL],MIC [16] [µg/mL],MIC [17] [µg/mL],MIC [18] [µg/mL],MIC [21] [µg/mL],MIC [22] [µg/mL],MIC [23] [µg/mL],MIC [25] [µg/mL],other results
CO[C@@]1(NC(=O)Cc2cccs2)C(=O)N2C(C(=O)O)=C(COC(N)=O)CS[C@@H]21 [CEFOXITIN],32,64,64,64,256,16,64,128,> 256,64,> 256,256,64,128,64,32,128,128,64,64,MIC [12]: 64 µg/mL; MIC [14]: 16 µg/mL; MBC [19]: > 256 µg/mL; MBC [20]: > 256 µg/mL; MBC [24]: > 256 µg/mL
CCOc1ccc2ccccc2c1C(=O)N[C@@H]1C(=O)N2[C@@H]1SC(C)(C)[C@@H]2C(=O)O [NAFCILLIN],16,1,1,16,256,1,16,64,–,16,–,256,16,64,64,1,64,64,16,1,MIC [12]: 64 µg/mL; MIC [14]: 16 µg/mL; fold change (FC) [26]: 16; fold change (FC) [27]: 16
Cc1onc(-c2ccccc2)c1C(=O)N[C@@H]1C(=O)N2[C@@H]1SC(C)(C)[C@@H]2C(=O)O [OXACILLIN],–,4,4,64,256,2,64,64,> 256,–,> 256,256,64,256,256,1,256,256,64,4,MBC [19]: > 256 µg/mL; MBC [20]: 256 µg/mL; MBC [24]: 256 µg/mL; fold change (FC) [27]: 16
